Measurements reported in ChEMBL document CHEMBL1275377, “Structure-based design, synthesis, and structure-activity relationship studies of HIV-1 protease inhibitors incorporating phenyloxazolidinones” (J Med Chem, 2010).
Each block holds one molecule with its values, some of them ahead of it.

How the values were obtained:
[1] = system: Human immunodeficiency virus 1; experiment: Antiviral activity against multidrug resistant Human immunodeficiency virus 1 harboring protease M46I, I54V, V82A and L90M mutant; assay type: functional, organism-based
Outline: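 Drug susceptibility assay run by an outside contract lab. Panel: patient-derived wild-type HIV-1 clades A, B and C; MDR1 carrying protease M46I, I54V, V82A, L90M; MDR control MDRC4; and an NL4-3-derived clade B wild-type control (CNDO). The PR/RT regions of these strains were sequenced and deposited.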

[2] = system: Human immunodeficiency virus 1; experiment: Antiviral activity against wild type Human immunodeficiency virus 1; assay type: functional, organism-based
[3] = system: Human immunodeficiency virus 1; experiment: Antiviral activity against multidrug resistant Human immunodeficiency virus 1 MDRC4; assay type: functional, organism-based
[4] = system: Human immunodeficiency virus 1; experiment: Antiviral activity against Human immunodeficiency virus 1 clade C isolated from HIV-AIDS patient; assay type: functional, organism-based
[5] = system: Human immunodeficiency virus 1; experiment: Antiviral activity against Human immunodeficiency virus 1 clade B isolated from HIV-AIDS patient; assay type: functional, organism-based
[6] = system: Human immunodeficiency virus 1; experiment: Antiviral activity against Human immunodeficiency virus 1 clade A isolated from HIV-AIDS patient; assay type: functional, organism-based
Protease = Protease (Human immunodeficiency virus 1, UniProt Q9YQ12); experiment: Inhibition of wild type HIV1 protease by FRET
Sequence of Protease (Q9YQ12 whole entry): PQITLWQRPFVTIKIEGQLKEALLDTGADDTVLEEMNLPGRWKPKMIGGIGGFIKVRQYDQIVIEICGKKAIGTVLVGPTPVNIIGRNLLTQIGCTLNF

SMILES: CC(C)CN(C[C@@H](O)[C@H](Cc1ccccc1)NC(=O)[C@@H]1CN(c2ccccc2)C(=O)O1)S(=O)(=O)c1ccc2ncsc2c1
EC50 [1]: 113 nM | EC50 [2]: 21.5 nM | EC50 [3]: 123 nM | EC50 [4]: 40.9 nM | EC50 [5]: 14.1 nM | EC50 [6]: 29.8 nM

SMILES: CC(C)CN(C[C@@H](O)[C@H](Cc1ccccc1)NC(=O)[C@@H]1CN(c2ccccc2)C(=O)O1)S(=O)(=O)c1ccc(CO)cc1
Ki (Protease): 0.252 nM

SMILES: CC(C)CN(C[C@@H](O)[C@H](Cc1ccccc1)NC(=O)[C@@H]1CN(c2ccc(F)cc2F)C(=O)O1)S(=O)(=O)c1ccc(N)cc1
Ki (Protease): 0.385 nM

SMILES: CC(C)CN(C[C@@H](O)[C@H](Cc1ccccc1)NC(=O)[C@@H]1CN(c2ccc(F)cc2F)C(=O)O1)S(=O)(=O)c1ccc2c(c1)OCO2
Ki (Protease): 0.347 nM

SMILES: CC(C)CN(C[C@@H](O)[C@H](Cc1ccccc1)NC(=O)[C@@H]1CN(c2ccc(F)cc2F)C(=O)O1)S(=O)(=O)c1ccc(CO)cc1
Ki (Protease): 0.212 nM

SMILES: CC(C)CN(C[C@@H](O)[C@H](Cc1ccccc1)NC(=O)[C@@H]1CN(c2ccc(F)cc2)C(=O)O1)S(=O)(=O)c1ccc(N)cc1
Ki (Protease): 0.448 nM

SMILES: CC(=O)c1ccc(N2C[C@@H](C(=O)N[C@@H](Cc3ccccc3)[C@H](O)CN(CC(C)C)S(=O)(=O)c3ccc(CO)cc3)OC2=O)cc1
Ki (Protease): 0.317 nM

SMILES: CC(C)CN(C[C@@H](O)[C@H](Cc1ccccc1)NC(=O)[C@@H]1CN(c2cccc(F)c2)C(=O)O1)S(=O)(=O)c1ccc(CO)cc1
Ki (Protease): 0.319 nM

SMILES: CC(C)CN(C[C@@H](O)[C@H](Cc1ccccc1)NC(=O)[C@@H]1CN(c2ccc(F)c(F)c2)C(=O)O1)S(=O)(=O)c1ccc(CO)cc1
Ki (Protease): 0.33 nM

SMILES: CC(C)CN(C[C@@H](O)[C@H](Cc1ccccc1)NC(=O)[C@@H]1CN(c2cccc(C(F)(F)F)c2)C(=O)O1)S(=O)(=O)c1ccc2ncsc2c1
EC50 [1]: 57.6 nM | EC50 [2]: 13.5 nM | EC50 [3]: 53.4 nM | EC50 [4]: 32.5 nM | EC50 [5]: 9.9 nM | EC50 [6]: 16.1 nM

SMILES: CC(C)CN(C[C@@H](O)[C@H](Cc1ccccc1)NC(=O)[C@@H]1CN(c2cccc(OC(F)(F)F)c2)C(=O)O1)S(=O)(=O)c1ccc2ncsc2c1
EC50 [1]: 104 nM | EC50 [2]: 22.1 nM | EC50 [3]: 111 nM | EC50 [4]: 57.8 nM | EC50 [5]: 12.7 nM | EC50 [6]: 32.5 nM

SMILES: CC(=O)c1cccc(N2C[C@@H](C(=O)N[C@@H](Cc3ccccc3)[C@H](O)CN(CC(C)C)S(=O)(=O)c3ccc4ncsc4c3)OC2=O)c1
EC50 [1]: 32.3 nM | EC50 [2]: 6.5 nM | EC50 [3]: 34.7 nM | EC50 [4]: 10.1 nM | EC50 [5]: 4.2 nM | EC50 [6]: 9.7 nM

SMILES: CC(=O)c1cccc(N2C[C@@H](C(=O)N[C@@H](Cc3ccccc3)[C@H](O)CN(CC(C)C)S(=O)(=O)c3ccc(CO)cc3)OC2=O)c1
Ki (Protease): 0.236 nM

SMILES: COc1ccc(S(=O)(=O)N(CC(C)C)C[C@@H](O)[C@H](Cc2ccccc2)NC(=O)[C@@H]2CN(c3cccc(S(C)(=O)=O)c3)C(=O)O2)cc1
EC50 [1]: 14.4 nM | EC50 [2]: 5.5 nM | EC50 [3]: 18.6 nM | EC50 [4]: 9.6 nM | EC50 [5]: 4.7 nM | EC50 [6]: 7.3 nM

SMILES: CC(C)CN(C[C@@H](O)[C@H](Cc1ccccc1)NC(=O)[C@@H]1CN(c2cccc(S(C)(=O)=O)c2)C(=O)O1)S(=O)(=O)c1ccc2c(c1)OCO2
EC50 [1]: 13.6 nM | EC50 [2]: 4 nM | EC50 [3]: 12.1 nM | EC50 [4]: 7.6 nM | EC50 [5]: 3.5 nM | EC50 [6]: 7.8 nM

SMILES: CC(C)CN(C[C@@H](O)[C@H](Cc1ccccc1)NC(=O)[C@@H]1CN(c2cccc(S(C)(=O)=O)c2)C(=O)O1)S(=O)(=O)c1ccc2ncsc2c1
EC50 [1]: 9.4 nM | EC50 [2]: 5 nM | EC50 [3]: 10.5 nM | EC50 [4]: 5.7 nM | EC50 [5]: 3.5 nM | EC50 [6]: 4.1 nM

SMILES: CC(C)CN(C[C@@H](O)[C@H](Cc1ccccc1)NC(=O)[C@@H]1CN(c2cccc([N+](=O)[O-])c2)C(=O)O1)S(=O)(=O)c1ccc2ncsc2c1
EC50 [1]: 33.8 nM | EC50 [2]: 7.3 nM | EC50 [3]: 37.7 nM | EC50 [4]: 16.3 nM | EC50 [5]: 5.7 nM | EC50 [6]: 11.5 nM

SMILES: COc1ccc(S(=O)(=O)N(CC(C)C)C[C@@H](O)[C@H](Cc2ccccc2)NC(=O)[C@@H]2CN(c3cccc(N)c3)C(=O)O2)cc1
EC50 [1]: 19 nM | EC50 [2]: 4 nM | EC50 [3]: 36.4 nM | EC50 [4]: 9.4 nM | EC50 [5]: 3 nM | EC50 [6]: 8.5 nM

SMILES: CC(C)CN(C[C@@H](O)[C@H](Cc1ccccc1)NC(=O)[C@@H]1CN(c2cccc(N)c2)C(=O)O1)S(=O)(=O)c1ccc2c(c1)OCO2
EC50 [1]: 27.9 nM | EC50 [2]: 7.1 nM | EC50 [3]: 35.4 nM | EC50 [4]: 12.3 nM | EC50 [5]: 2.8 nM | EC50 [6]: 6.1 nM

SMILES: CC(C)CN(C[C@@H](O)[C@H](Cc1ccccc1)NC(=O)[C@@H]1CN(c2cccc(N)c2)C(=O)O1)S(=O)(=O)c1ccc2ncsc2c1
EC50 [1]: 11.9 nM | EC50 [2]: 1.7 nM | EC50 [3]: 14.6 nM | EC50 [4]: 2.5 nM | EC50 [5]: 1.3 nM | EC50 [6]: 2.6 nM

SMILES: CC(=O)Nc1cccc(N2C[C@@H](C(=O)N[C@@H](Cc3ccccc3)[C@H](O)CN(CC(C)C)S(=O)(=O)c3ccc4c(c3)OCO4)OC2=O)c1
EC50 [1]: 41.9 nM | EC50 [2]: 10.9 nM | EC50 [3]: 46.9 nM | EC50 [4]: 21.1 nM | EC50 [5]: 6.3 nM | EC50 [6]: 9 nM

SMILES: CC(=O)Nc1cccc(N2C[C@@H](C(=O)N[C@@H](Cc3ccccc3)[C@H](O)CN(CC(C)C)S(=O)(=O)c3ccc4ncsc4c3)OC2=O)c1
EC50 [1]: 25.4 nM | EC50 [2]: 5.8 nM | EC50 [3]: 29.5 nM | EC50 [4]: 9.5 nM | EC50 [5]: 7.7 nM | EC50 [6]: 10.1 nM

SMILES: COC(=O)Nc1cccc(N2C[C@@H](C(=O)N[C@@H](Cc3ccccc3)[C@H](O)CN(CC(C)C)S(=O)(=O)c3ccc4ncsc4c3)OC2=O)c1
EC50 [1]: 10.8 nM | EC50 [2]: 1.2 nM | EC50 [3]: 13 nM | EC50 [4]: 3 nM | EC50 [5]: 1.6 nM | EC50 [6]: 2.4 nM

SMILES: CC(C)CN(C[C@@H](O)[C@H](Cc1ccccc1)NC(=O)O[C@H]1CO[C@H]2OCC[C@H]21)S(=O)(=O)c1ccc(N)cc1
EC50 [1]: 0.5 nM | EC50 [2]: 0.4 nM | EC50 [4]: 0.4 nM | EC50 [5]: 0.4 nM | EC50 [6]: 0.6 nM

Ki (Protease): 0.53 nM
SMILES: CC(C)CN(C[C@@H](O)[C@H](Cc1ccccc1)NC(=O)[C@@H]1CN(c2ccccc2)C(=O)O1)S(=O)(=O)c1ccc(N)cc1

SMILES: CC(=O)c1cccc(N2C[C@@H](C(=O)N[C@@H](Cc3ccccc3)[C@H](O)CN(CC(C)C)S(=O)(=O)c3ccc4c(c3)OCO4)OC2=O)c1
Ki (Protease): 0.006 nM

Ki (Protease): 0.1 nM
SMILES: COc1ccc(S(=O)(=O)N(CC(C)C)C[C@@H](O)[C@H](Cc2ccccc2)NC(=O)[C@@H]2CN(c3ccccc3)C(=O)O2)cc1
